Results taken from ChEMBL document CHEMBL3576775 (Eur J Med Chem, 2015).
The source made the active and inactive calls. The rule behind the calls is not given here.

Assays:
[1] = system: Mus musculus; test: Acute toxicity against Swiss albino mouse assessed as histological changes in kidney at 5 to 300 mg, po measured after 14 days; assay type: organism-based; settings: in vivo, 336 h
Outline: (§1)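 Oral single doses of 5 mg, 50 mg and 300 mg to mice in three groups of three. Observed continuously for 4 h for signs of toxicity, then at regular intervals over the first 24 h and once daily for 14 days. Animals sacrificed at day 14; histology of liver, kidney and heart.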

[2] = target: T1, Prostaglandin G/H synthase 2 (Homo sapiens) (UniProt P35354)
T1 sequence (whole entry): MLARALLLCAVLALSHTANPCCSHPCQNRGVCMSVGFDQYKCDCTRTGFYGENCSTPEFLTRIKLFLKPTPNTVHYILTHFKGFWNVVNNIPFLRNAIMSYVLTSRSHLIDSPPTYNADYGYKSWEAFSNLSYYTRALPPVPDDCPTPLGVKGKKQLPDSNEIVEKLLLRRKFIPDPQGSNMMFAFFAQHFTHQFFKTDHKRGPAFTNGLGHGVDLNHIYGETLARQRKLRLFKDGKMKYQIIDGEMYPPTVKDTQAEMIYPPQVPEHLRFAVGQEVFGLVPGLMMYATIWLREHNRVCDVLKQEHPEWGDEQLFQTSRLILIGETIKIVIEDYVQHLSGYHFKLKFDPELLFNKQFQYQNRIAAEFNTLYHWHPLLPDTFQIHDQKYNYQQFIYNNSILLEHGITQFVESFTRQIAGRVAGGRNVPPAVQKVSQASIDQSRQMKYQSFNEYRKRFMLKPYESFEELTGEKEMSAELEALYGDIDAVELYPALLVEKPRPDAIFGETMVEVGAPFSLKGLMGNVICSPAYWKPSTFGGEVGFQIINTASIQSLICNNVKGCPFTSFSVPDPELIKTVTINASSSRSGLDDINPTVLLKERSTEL

[3] = system: Mus musculus; test: Acute toxicity against Swiss albino mouse assessed as histological changes in heart at 5 to 300 mg, po measured after 14 days; assay type: organism-based; settings: in vivo, 336 h; outline: as §1
[4] = Inhibition of soyabean 5-LOX using arachidonic acid as substrate by microplate scanning spectrophotometer analysis; parameters: species or system Glycine max
Outline: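 Soybean lipoxygenase in assay buffer was mixed with compound (DMSO solutions at 0.01 to 100 μM, 1:10 into enzyme solution). Reaction started with arachidonic acid; plate shaken 5 min, chromogen added, shaken 5 min, read at 490 nm. Blanks and positive controls included. Duplicates, deviation <5%, averaged; percent inhibition calculated from activity.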

[5] = system: Glycine max; test: Competitive inhibition of soyabean 5-LOX using arachidonic acid as substrate by double reciprocal plot analysis
Outline: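 Arachidonic acid in HEPES:DMSO (1:1) at 2 mM, added in 5 μL increments (50 μM final each) to fixed enzyme. Change in substrate absorbance at maxima plotted double-reciprocally, without inhibitor and with 10 μM or 20 μM inhibitor; intersection of the extrapolated lines indicates inhibition type.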

[6] = system: Mus musculus; test: Anti-inflammatory activity against Swiss albino mouse assessed as reduction in paw thickness at 5 mg/kg, ip administered 30 mins prior to dextran injection measured after 4 hrs by vernier calliper analysis relative to control; assay type: functional
Outline: (§2)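 Swiss albino mice, 5 per group. […] Paw thickness measured by vernier calipers at 1, 2, 3, 4, 6 and 24 h. Reduction expressed relative to control; mean ± SEM.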

[7] = system: Glycine max
[8] = system: Mus musculus; test: Anti-hyperalgesic activity against Swiss albino mouse assessed as reduction in paw lickings at 5 mg/kg, ip administered 30 mins prior to capsaicin injection and 30 mins after 200 ug misoprostol injection; assay type: functional, organism-based
Outline: (§3)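 Mice (5 per group, 7 groups), all treatments i.p. Misoprostol (200 μg) or substance P (10 μg) given 30 min before test compound (5 mg Kg⁻¹); capsaicin (20 μL) injected into right hind paw plantar surface 30 min later. Controls received normal saline. Paw lickings counted over 10 min after capsaicin.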

[9] = system: Mus musculus; test: Anti-hyperalgesic activity against Swiss albino mouse assessed as reduction in paw lickings at 5 mg/kg, ip administered 30 mins prior to capsaicin injection and 30 mins after 10 ug substance-P injection; assay type: functional, organism-based; outline: as §3
[10] = system: Mus musculus; test: Acute toxicity against Swiss albino mouse assessed as lesser inflammatory cells and decreased area of necrosis in stomach at 5 to 300 mg, po measured after 14 days; assay type: organism-based; settings: in vivo, 336 h
[11] = system: Mus musculus; test: Anti-inflammatory activity against Swiss albino mouse assessed as reduction in paw thickness at 10 mg/kg, ip administered 30 mins prior to dextran injection measured after 4 hrs by vernier calliper analysis relative to control; assay type: functional; outline: as §2
[12] = Competitive inhibition of soyabean 5-LOX by UV-Visible spectrophotometry; parameters: species or system Glycine max
[13] = target: T2, Prostaglandin G/H synthase 2 (Homo sapiens, UniProt P35354); test: Competitive inhibition of human recombinant COX-2 by UV-Visible spectrophotometry
T2 sequence (P35354 whole entry): T1 sequence (whole entry)
Outline: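 Double reciprocal plot from UV-vis absorbance change at the maximum. Arachidonic acid in HEPES:DMSO (1:1) added in 5 µl increments (each giving 50 µM final) to a fixed enzyme concentration. Repeated with inhibitor at fixed 10 µM and 20 µM. Type of inhibition taken from where the extrapolated trails meet; also from IC50 versus Ki comparison.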

[14] = system: Mus musculus; test: Acute toxicity against Swiss albino mouse assessed as histological changes in liver at 5 to 300 mg, po measured after 14 days; assay type: organism-based; settings: in vivo, 336 h; outline: as §1
[15] = target: T3, Prostaglandin G/H synthase 1 (Ovis aries, UniProt P05979); test: Inhibition of ovine COX-1 assessed as PGF2alpha formation using arachidonic acid as substrate pretreated with compound for 20 mins prior to substrate addition by spectrophotometric analysis
T3 sequence (P05979 whole entry): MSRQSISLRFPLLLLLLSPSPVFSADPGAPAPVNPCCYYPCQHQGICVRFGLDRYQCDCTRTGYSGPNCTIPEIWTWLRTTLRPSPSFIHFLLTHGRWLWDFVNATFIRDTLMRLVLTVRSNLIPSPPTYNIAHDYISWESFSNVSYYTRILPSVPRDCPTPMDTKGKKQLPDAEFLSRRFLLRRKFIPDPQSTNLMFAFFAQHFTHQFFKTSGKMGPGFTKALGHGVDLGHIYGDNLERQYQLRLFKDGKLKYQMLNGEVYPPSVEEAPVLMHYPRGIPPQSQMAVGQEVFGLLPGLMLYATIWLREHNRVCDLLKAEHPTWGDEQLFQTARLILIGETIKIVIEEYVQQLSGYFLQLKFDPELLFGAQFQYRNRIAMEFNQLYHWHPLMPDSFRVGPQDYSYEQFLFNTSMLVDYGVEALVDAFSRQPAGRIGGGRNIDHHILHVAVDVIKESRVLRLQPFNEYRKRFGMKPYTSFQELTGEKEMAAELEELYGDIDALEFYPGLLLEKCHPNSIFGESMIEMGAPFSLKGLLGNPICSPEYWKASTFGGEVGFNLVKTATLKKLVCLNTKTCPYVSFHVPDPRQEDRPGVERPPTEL

[16] = system: Mus musculus; test: Anti-hyperalgesic activity against Swiss albino mouse assessed as reduction in paw lickings at 5 mg/kg, ip administered 30 mins prior to capsaicin injection relative to control; assay type: functional
[17] = system: Mus musculus; test: Anti-hyperalgesic activity against Swiss albino mouse assessed as reduction in paw lickings at 10 mg/kg, ip administered 30 mins prior to capsaicin injection relative to control; assay type: functional
Outline: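 Swiss albino mice, 5 per group; compound given i.p. 30 min before 20 μL capsaicin injected into plantar surface of right hind paw. […] Paw lickings and twitchings counted over 10 min after capsaicin as hyperalgesia indicator; mean ± SEM, one-way ANOVA with Tukey's test versus control.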

Structure (SMILES)	Ka [2]	IC50 [4] [nM]	Ka [7]	Ki [12] [nM]	Ki [13] [nM]	IC50 [15] [nM]	also measured
Cc1ccc(S(=O)(=O)n2cc(C(=O)C(=O)N[C@@H](Cc3c[nH]c4ccccc34)C(=O)NCC(=O)O)c3ccccc32)cc1	3.29 ×10⁵ /M	2	3.36 ×10⁶ /M	42	109	2210	Activity [1]: Non-toxic; Activity [3]: Non-toxic; inhibition [5]: Active; inhibition in vivo at 5 mg/kg [6]: 47%; inhibition [8]: Active; inhibition [9]: inactive; Activity [10]: Non-toxic; inhibition in vivo at 10 mg/kg [11]: 49%; Activity [14]: Non-toxic; inhibition in vivo at 5 mg/kg [16]: 96%
Cc1ccc(S(=O)(=O)n2cc(C(=O)C(=O)NCC(=O)N[C@H](Cc3c[nH]c4ccccc34)C(=O)O)c3ccccc32)cc1	–	15200	–	–	–	98300	–
Cc1ccc(S(=O)(=O)n2cc(C(=O)C(=O)N[C@@H](Cc3c[nH]c4ccccc34)C(=O)O)c3ccccc32)cc1	–	10	–	–	–	87200	–
COC(=O)CNC(=O)CNC(=O)C(=O)c1cn(S(=O)(=O)c2ccc(C)cc2)c2ccccc12	1.81 ×10² /M	100	2.08 ×10⁵ /M	97	4660	104000	–
COC(=O)CC[C@H](NC(=O)[C@H](Cc1cnc[nH]1)NC(=O)C(=O)c1cn(S(=O)(=O)c2ccc(C)cc2)c2ccccc12)C(=O)OC	4.43 ×10⁴ /M	600	3.02 ×10⁵ /M	356	983	76500	–
COC(=O)CNC(=O)[C@@H](Cc1c[nH]c2ccccc12)NC(=O)C(=O)c1cn(S(=O)(=O)c2ccc(C)cc2)c2ccccc12	–	8380	–	–	–	71300	–
CC(C)(C)Sc1c(CC(C)(C)C(=O)O)n(Cc2ccc(Cl)cc2)c2ccc(OCc3ccc4ccccc4n3)cc12 [QUIFLAPON]	–	1600	–	–	–	–	–
Cc1ccc(S(=O)(=O)n2cc(C(=O)C(=O)NCC(=O)O)c3ccccc32)cc1	–	8.6	–	–	–	90100	–
COC(=O)[C@H](Cc1c[nH]c2ccccc12)NC(=O)CNC(=O)C(=O)c1cn(S(=O)(=O)c2ccc(C)cc2)c2ccccc12	9.87 ×10³ /M	1000	7.7 ×10⁴ /M	753	1340	90900	–
COC(=O)CC[C@@H](NC(=O)[C@@H](Cc1cnc[nH]1)NC(=O)C(=O)c1cn(S(=O)(=O)c2ccc(C)cc2)c2ccccc12)C(=O)OC	–	3700	–	–	–	20200	–
Cc1ccc(S(=O)(=O)n2cc(C(=O)C(=O)NCC(=O)N[C@@H](Cc3c[nH]c4ccccc34)C(=O)O)c3ccccc32)cc1	3.25 ×10⁶ /M	4	2.06 ×10⁶ /M	64	5	43500	inhibition [5]: Active; inhibition in vivo at 5 mg/kg [16]: 88%; inhibition in vivo at 10 mg/kg [17]: 96%
O=C(O)Cc1ccccc1Nc1c(Cl)cccc1Cl [DICLOFENAC]	–	–	–	–	–	–	inhibition in vivo at 10 mg/kg [11]: 42%; inhibition in vivo at 10 mg/kg [17]: 90%
Cc1ccc(S(=O)(=O)n2cc(C(=O)C(=O)N[C@@H](Cc3cnc[nH]3)C(=O)O)c3ccccc32)cc1	–	2800	–	–	–	> 100000	–
Cc1ccc(S(=O)(=O)n2cc(C(=O)C(=O)N[C@@H](Cc3cnc[nH]3)C(=O)N[C@@H](CCC(=O)O)C(=O)O)c3ccccc32)cc1	7.76 ×10⁵ /M	80	1.99 ×10⁵ /M	536	12	12900	inhibition [5]: Active; inhibition in vivo at 5 mg/kg [6]: 45%; inhibition [8]: Active; inhibition [9]: inactive; inhibition in vivo at 10 mg/kg [11]: 48%; inhibition in vivo at 5 mg/kg [16]: 95%
Cc1ccc(S(=O)(=O)n2cc(C(=O)C(=O)NCC(=O)NCC(=O)O)c3ccccc32)cc1	1.9 ×10³ /M	5	2.99 ×10⁵ /M	232	3120	> 100000	inhibition [5]: Active; inhibition in vivo at 5 mg/kg [16]: 90%
COC(=O)CNC(=O)[C@H](Cc1c[nH]c2ccccc12)NC(=O)C(=O)c1cn(S(=O)(=O)c2ccc(C)cc2)c2ccccc12	7.91 ×10³ /M	800	5.6 ×10⁴ /M	946	2900	9890	–
Cc1ccc(S(=O)(=O)n2cc(C(=O)C(=O)N[C@H](Cc3c[nH]c4ccccc34)C(=O)NCC(=O)O)c3ccccc32)cc1	–	5610	–	–	–	> 100000	–
COC(=O)[C@@H](Cc1c[nH]c2ccccc12)NC(=O)CNC(=O)C(=O)c1cn(S(=O)(=O)c2ccc(C)cc2)c2ccccc12	–	12200	–	–	–	65500	–
Cc1ccc(S(=O)(=O)n2cc(C(=O)C(=O)N[C@H](Cc3cnc[nH]3)C(=O)N[C@H](CCC(=O)O)C(=O)O)c3ccccc32)cc1	–	2330	–	–	–	151000	–
NS(=O)(=O)c1ccc(-n2nc(C(F)(F)F)cc2-c2ccc(Br)cc2)cc1	–	–	–	–	–	13000	–
